According to ChEMBL document CHEMBL4680086, “Antiangiogenic Effect of (±)-Haloperidol Metabolite II Valproate Ester [(±)-MRJF22] in Human Microvascular Retinal Endothelial Cells” (J Med Chem, 2016):
pIC50, pKi: −log10 of the molar value. ≈ marks a conversion by molar mass, not a printed value. Blank lines part the entries; values can stand above or below the compound they belong to. Calls of active or inactive are those of the source. No cut-off for these calls is given here.

Assays:
[1] = (§1) Suppression of VEGF-A-induced angiogenesis in HREC assessed as reduction of the ramification number at 5 uM incubated for 24 hrs by Matrigel based tube formation assay; assay type: functional, Homo sapiens; set-up: scale not given: the % may be the effect or the level left
In short: (§2)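 HRECs plated on Matrigel in the presence of VEGF-A. Emerging branch points (ramification number) from tube formation were quantified by phase-contrast imaging.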

[2] = Stability in human plasma assessed as compound hydrolysis at 37 degC by HPLC analysis; assay type: ADME, cell-free
In short: (§3)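 Compound was incubated in rat or human plasma, and ester hydrolysis was followed. The rate was expressed as the observed rate constant kobs.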

[3] = Cytotoxicity in HREC assessed as reduction in cell viability at 5 uM incubated for 72 hrs in presence of 1 uM sigma2 receptor antagonist AC927 by MTT assay; assay type: functional, Homo sapiens
In short: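 HRECs co-incubated with compound and the σ2 ligand AC927 (1 μM) for 72 h. Cell viability read by MTT test.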

HREC [4] = test: Effect on cell migration of in HREC at 5 uM incubated for 24 to 72 hrs by wound healing assay; assay type: functional; conditions: Homo sapiens, time 24-72 hrs
In short: (§4)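 A scratch wound was made in a confluent HREC monolayer, which was then kept in 1% FBS medium, either basal or with VEGF-A 80 ng/mL. (+)-Pentazocine (1 or 2 μM) was added where indicated. Wound-edge cell advancement was scored as a percentage at 24 and 72 h after the scratch.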

[5] = (§5) Cytotoxicity in HREC assessed as reduction in cell counts at 5 uM incubated for 72 hrs under basal conditions by Trypan blue dye exclusion assay; assay type: functional, Homo sapiens; set-up: scale not given: the % may be the effect or the level left
In short: (§6)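 HRECs grown in medium with 1% FBS under basal conditions, no VEGF-A. Exposure 24 or 72 h. Read-out is the count of live cells excluding dye in a Trypan blue exclusion test.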

[6] = Stability in pH 1.3 buffer by HPLC analysis; assay type: physicochemical
In short: (§7)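 Chemical stability was tested at 37 °C in aqueous buffer at pH 1.3 (non-enzymatic simulated gastric fluid) or pH 7.4.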

[7] = Cytotoxicity in HREC assessed as reduction in cell viability at 5 uM incubated for 72 hrs by MTT assay; assay type: functional, Homo sapiens
In short: (§8)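 HREC viability measured by MTT test after compound exposure for 24, 48, 72 or 96 h, with concentrations up to 200 μM.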

[8] = Solubility in water incubated for 1 hr by HPLC analysis; assay type: physicochemical
[9] = target: Histone deacetylase (Homo sapiens) (UniProt Q13547+O15379+Q9UBN7+Q92769+Q9UQL6+Q8WUI4+Q9BY41+Q96DB2+P56524+Q9UKV0+Q969S8); test: Inhibition of HDAC in human HeLa cell extracts at 5 uM using fluorescently labeled HDAC substrate
[10] = Cytotoxicity in HREC assessed as reduction in cell viability incubated for 96 hrs by MTT assay; assay type: functional; conditions: Homo sapiens; for pIC50: read-out: IC50; for IC50: read-out: pIC50 (converted)
In short: (§9)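 HREC were exposed to the test agent for 24, 48, 72 or 96 h. Viability was measured by MTT, and IC50 values were derived for each time point.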

[11] = Suppression of VEGF-A-induced pro-angiogenesis in HREC assessed as alive cell number count at 5 uM incubated for 24 hrs by Trypan blue dye exclusion assay (reference value: 52%); assay type: functional, Homo sapiens
HREC [12] = test: Suppression of VEGF-A-induced cell migration in HREC assessed as effect on crossing cells count at 5 uM incubated for 24 to 72 hrs in presence of 1 to 2 uM sigma1 selective agonist (+)-pentazocine by wound healing assay; assay type: functional; conditions: Homo sapiens, time 24-72 hrs; in short: as §4
[13] = Suppression of VEGF-A-induced pro-angiogenesis in HREC assessed as alive cell number count at 5 uM incubated for 72 hrs by Trypan blue dye exclusion assay (reference value: 42%); assay type: functional, Homo sapiens
HREC [14] = test: Cytotoxicity in HREC assessed as reduction in cell viability at 5 uM incubated for 72 hrs in presence of 1 uM sigma1 selective agonist (+)-pentazocine by MTT assay; assay type: functional; conditions: Homo sapiens
In short: (§10)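 HREC were co-incubated for 72 h with the test agent plus either the σ1 agonist (+)-pentazocine (1 μM) or the σ2 ligand AC927 (1 μM). Viability was read by MTT test.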

D(3) dopamine receptor = D(3) dopamine receptor (Rattus norvegicus, UniProt P19020); test: Displacement of [3H]-7-OH-DPAT from DRD3 in rat olfactory tubercle by scintillation counting; assay type: tissue-based
[15] = (§11) Suppression of VEGF-A-induced cell migration in HREC assessed as crossing cells count at 5 uM incubated for 72 hrs by wound healing assay (reference value: 26%); assay type: functional, Homo sapiens
[16] = Cytotoxicity in HREC assessed as reduction in cell viability incubated for 72 hrs by MTT assay; assay type: functional; conditions: Homo sapiens; for pIC50: read-out: IC50; for IC50: read-out: pIC50 (converted); in short: as §9
[17] = Displacement of [3H]-DTG from sigma2 receptor in guinea pig brain membranes by scintillation counting; assay type: cell membranes, Cavia porcellus, Cell membrane
[18] = (§12) Cytotoxicity in HREC assessed as reduction in cell counts at 5 uM incubated for 24 hrs under basal conditions by Trypan blue dye exclusion assay; assay type: functional, Homo sapiens; set-up: scale not given: the % may be the effect or the level left; in short: as §6
[19] = Cytotoxicity in HREC assessed as reduction in cell viability at 5 uM incubated for 24 hrs by MTT assay; assay type: functional, Homo sapiens; in short: as §8
HREC [20] = test: Suppression of VEGF-A-induced cell migration in HREC assessed as effect on crossing cells count at 5 uM incubated for 24 to 72 hrs in presence of 1 to 2 uM sigma2 receptor antagonist AC927 by wound healing assay; assay type: functional; conditions: Homo sapiens, time 24-72 hrs
[21] = Stability in pH 7.4 buffer by HPLC analysis; assay type: physicochemical; in short: as §7
HREC [22] = test: Suppression of VEGF-A-induced angiogenesis in HREC assessed as reduction of the ramification number at 5 uM incubated for 24 hrs in presence of 2 uM sigma1 selective agonist (+)-pentazocine by Matrigel based tube formation assay; assay type: functional, tissue-based; conditions: Homo sapiens
In short: (§13)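 HREC were plated on Matrigel with VEGF-A stimulation. Emerging branch points (ramifications) from cell bodies were counted by phase-contrast imaging.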

[23] = (§14) Suppression of VEGF-A-induced cell migration in HREC assessed as crossing cells count at 5 uM incubated for 24 hrs by wound healing assay (reference value: 63%); assay type: functional, Homo sapiens
[24] = Cytotoxicity in HREC assessed as reduction in cell viability incubated for 48 hrs by MTT assay; assay type: functional; conditions: Homo sapiens; for pIC50: read-out: IC50; for IC50: read-out: pIC50 (converted); in short: as §9
HREC [25] = test: Suppression of VEGF-A-induced angiogenesis in HREC assessed as reduction of the ramification number at 5 uM incubated for 24 hrs in presence of 2 uM sigma2 selective antagonist AC927 by Matrigel based tube formation assay; assay type: functional, tissue-based; conditions: Homo sapiens; in short: as §13
D(2) dopamine receptor = D(2) dopamine receptor (Rattus norvegicus, UniProt P61169); test: Displacement of [3H]-spiperone from DRD2 in rat striatum by scintillation counting; assay type: tissue-based
[26] = Cytotoxicity in HREC assessed as reduction in cell viability incubated for 24 hrs by MTT assay; assay type: functional; conditions: Homo sapiens; for pIC50: read-out: IC50; for IC50: read-out: pIC50 (converted); in short: as §8
[27] = target: Sigma non-opioid intracellular receptor 1 (Cavia porcellus, UniProt Q60492); test: Displacement of [3H]-pentazocine from sigma1 receptor in guinea pig brain membranes by scintillation counting; assay type: cell membranes, Cell membrane
[28] = Stability in rat plasma assessed as compound hydrolysis at 37 degC by HPLC analysis; assay type: ADME, cell-free; in short: as §3
HREC [29] = test: Cytotoxicity in HREC assessed as reduction in cell viability at 20 uM incubated for 72 hrs in presence of 1 uM sigma2 receptor antagonist AC927 by MTT assay; assay type: functional; conditions: Homo sapiens; in short: as §10
[30] = Cytotoxicity in HREC assessed as reduction in cell viability at 200 uM incubated for 24 hrs by MTT assay; assay type: functional, Homo sapiens; in short: as §8
HREC [31] = test: as §5; assay type: functional; conditions: Homo sapiens; in short: as §6
[32] = Cytotoxicity in HREC assessed as reduction in cell viability at 20 uM incubated for 72 hrs by MTT assay; assay type: functional, Homo sapiens; in short: as §8
HREC [33] = test: Cytotoxicity in HREC assessed as reduction in cell viability at 20 uM incubated for 72 hrs in presence of 1 uM sigma1 selective agonist (+)-pentazocine by MTT assay; assay type: functional; conditions: Homo sapiens; in short: as §10
HREC [34] = test: Cytotoxicity in HREC assessed as reduction in cell viability by MTT assay; assay type: functional; conditions: Homo sapiens, TDE = time-dependent effect; in short: as §9
HREC [35] = test: as §11; assay type: functional; conditions: Homo sapiens
HREC [36] = test: as §12; assay type: functional; conditions: Homo sapiens; in short: as §6
HREC [37] = test: as §14; assay type: functional; conditions: Homo sapiens
HREC [38] = test: as §1; assay type: functional; conditions: Homo sapiens; in short: as §2
HREC [39] = test: Effect on cell migration of in HREC at 2 uM incubated for 24 to 72 hrs by wound healing assay; assay type: functional; conditions: Homo sapiens, time 24-72 hrs
HREC [40] = test: Suppression of VEGF-A-induced cell migration in HREC assessed as effect on crossing cells count at 2 uM incubated for 24 to 72 hrs by wound healing assay; assay type: functional; conditions: Homo sapiens, time 24-72 hrs

Chain of D(3) dopamine receptor (P19020 whole entry): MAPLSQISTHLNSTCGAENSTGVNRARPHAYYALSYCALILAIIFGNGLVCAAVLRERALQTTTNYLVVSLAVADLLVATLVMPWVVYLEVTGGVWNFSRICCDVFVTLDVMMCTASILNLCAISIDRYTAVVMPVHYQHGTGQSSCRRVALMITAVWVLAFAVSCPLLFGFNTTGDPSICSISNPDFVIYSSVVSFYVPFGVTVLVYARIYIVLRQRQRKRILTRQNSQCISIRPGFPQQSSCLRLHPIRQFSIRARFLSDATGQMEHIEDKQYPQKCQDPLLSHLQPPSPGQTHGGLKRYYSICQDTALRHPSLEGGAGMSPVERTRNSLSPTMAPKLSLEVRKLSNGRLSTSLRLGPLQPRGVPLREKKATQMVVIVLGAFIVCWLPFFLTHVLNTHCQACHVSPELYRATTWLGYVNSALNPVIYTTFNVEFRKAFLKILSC
Chain of Sigma non-opioid intracellular receptor 1 (Q60492 whole entry): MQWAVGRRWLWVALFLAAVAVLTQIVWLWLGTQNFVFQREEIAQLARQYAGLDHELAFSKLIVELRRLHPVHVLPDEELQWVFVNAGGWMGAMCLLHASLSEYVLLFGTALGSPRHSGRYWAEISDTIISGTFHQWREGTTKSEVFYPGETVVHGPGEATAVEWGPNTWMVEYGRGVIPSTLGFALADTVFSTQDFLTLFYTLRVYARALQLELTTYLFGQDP
Chain of D(2) dopamine receptor (P61169 whole entry): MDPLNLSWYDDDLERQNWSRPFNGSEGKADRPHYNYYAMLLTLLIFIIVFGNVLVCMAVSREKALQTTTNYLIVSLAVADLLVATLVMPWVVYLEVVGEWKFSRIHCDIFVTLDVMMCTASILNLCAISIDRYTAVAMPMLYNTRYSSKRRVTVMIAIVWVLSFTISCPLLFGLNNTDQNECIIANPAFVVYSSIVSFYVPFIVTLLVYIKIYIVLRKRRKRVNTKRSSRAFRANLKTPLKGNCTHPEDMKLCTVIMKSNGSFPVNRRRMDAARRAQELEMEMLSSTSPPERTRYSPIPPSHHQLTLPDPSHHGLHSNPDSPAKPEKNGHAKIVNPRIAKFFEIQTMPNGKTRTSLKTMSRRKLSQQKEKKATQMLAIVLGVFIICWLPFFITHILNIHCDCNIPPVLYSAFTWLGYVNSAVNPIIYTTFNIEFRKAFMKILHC

SMILES: CCCC(CCC)C(=O)OC(CCCN1CCC(O)(c2ccc(Cl)cc2)CC1)c1ccc(F)cc1 (racemic)
- Activity [1]: 67%
- Stabilty [2]: Stable
- Activity [3]: 18%
- Activity (HREC [4]): inactive
- Activity [5]: 52%
- half-life [6]: 5.38 days
- Activity [7]: 25%
- solubility at 1 h [8]: 1400 µg/mL (≈ 2780 µM)
- inhibition [9]: inactive
- pIC50 [10]: 4.97
- IC50 [10]: 10.6 µM
- Activity [11]: 28%
- Activity (HREC [12]): inactive
- Activity [13]: 30%
- Activity (HREC [14]): inactive
- pKi (D(3) dopamine receptor): < 5.30
- Activity [15]: 24%
- pIC50 [16]: 5.00
- IC50 [16]: 10.1 µM
- pKi [17]: 6.91
- Activity [18]: 32%
- Activity [19]: 28%
- Activity (HREC [20]): Active
- half-life [21]: 5.58 days
- Activity (HREC [22]): inactive
- Activity [23]: 55%
- pIC50 [24]: 4.95
- IC50 [24]: 11.1 µM
- Activity (HREC [25]): Active
- pKi (D(2) dopamine receptor): < 5.30
- pIC50 [26]: 4.98
- IC50 [26]: 10.5 µM
- pKi [27]: 7.89
- Stabilty [28]: Unstable

SMILES: OC(CCCN1CCC(O)(c2ccc(Cl)cc2)CC1)c1ccc(F)cc1 (racemic) [HYDROXYHALOPERIDOL]
- Activity (HREC [29]): inactive
- Activity [30]: <50%
- Activity (HREC [4]): inactive
- Activity (HREC [31]): inactive
- pIC50 [10]: 4.25
- IC50 [10]: 56.6 µM
- Activity [32]: 29%
- pKi (D(3) dopamine receptor): 5.99
- Activity (HREC [33]): inactive
- Activity (HREC [34]): Tde
- Activity (HREC [35]): inactive
- pIC50 [16]: 4.16
- IC50 [16]: 68.7 µM
- pKi [17]: 8.62
- Activity (HREC [36]): inactive
- Activity (HREC [37]): inactive
- pIC50 [24]: 3.89
- IC50 [24]: 128 µM
- pIC50 [26]: < 3.70

SMILES: O=C(CCCN1CCC(O)(c2ccc(Cl)cc2)CC1)c1ccc(F)cc1 [HALOPERIDOL]
- Activity (HREC [38]): inactive
- pIC50 [10]: 5.64
- IC50 [10]: 2.29 µM
- Activity (HREC [39]): inactive
- Activity (HREC [40]): inactive

- pKi [17]: < 5.00
- pKi [27]: < 5.00
SMILES: CCCC(CCC)C(=O)O [VALPROIC ACID]
- Activity (HREC [4]): inactive
- Activity (HREC [31]): inactive
- pIC50 [10]: 2.83
- IC50 [10]: 1480 µM
- Activity (HREC [35]): inactive
- pIC50 [16]: 2.86
- IC50 [16]: 1390 µM
- Activity (HREC [36]): inactive
- Activity (HREC [37]): inactive
- pIC50 [24]: 2.84
- IC50 [24]: 1450 µM
- pIC50 [26]: 2.91
- IC50 [26]: 1220 µM
